TCR CD3 inh – inhibitors of human TCR-CD3 interaction. TAMRA-labeled TCR probe fluorescence, biochemical. inhibition, % at 9.4 µM. actives 0.37% (n = 360,000). AID 651800; in the data active means inhibition above about 19%;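 further: recombinant mutant TCR 2C K166C tagged with TAMRA read by polarization; 0% = receptor in buffer alone and 100% = receptor with positive control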
rCAG binder – r(CAG) repeat RNA binding; TO-PRO-1 dye displacement fluorescence; inhibition, % at 3 µM; actives 1.3% (n = 370,000);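 active means inhibition above the plate cutoff, the mean of all test compounds on that plate plus 3 SD, cut at about 35% in these data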;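 further: 0% = DMSO alone and 100% = 100 µM mitoxantrone as full dye displacement; higher means more dye released from RNA so lower well fluorescence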
mABHD4 FP – inhibitors of mouse ABHD4 | Q8VD66 | inhibition, % at 8.92 µM | actives 0.54% (n = 370,000) | purified mABHD4, FP-Rh probe fluorescence polarization;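 active means inhibition exceeding the mean over every tested compound plus 3 SD, cut at about 30% in these data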;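 further: 0% = plate median of compound wells and 100% = S159A mutant with DMSO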
Target sequence (Q8VD66 whole entry, looked up): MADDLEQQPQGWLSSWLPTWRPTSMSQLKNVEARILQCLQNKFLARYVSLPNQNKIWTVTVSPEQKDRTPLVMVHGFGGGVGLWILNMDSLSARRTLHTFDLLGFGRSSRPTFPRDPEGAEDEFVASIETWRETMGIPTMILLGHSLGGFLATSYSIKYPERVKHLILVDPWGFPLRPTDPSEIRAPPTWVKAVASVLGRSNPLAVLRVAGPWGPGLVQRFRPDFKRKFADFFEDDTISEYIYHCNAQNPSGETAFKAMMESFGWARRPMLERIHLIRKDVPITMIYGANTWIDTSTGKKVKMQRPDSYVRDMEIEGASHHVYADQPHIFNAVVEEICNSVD
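Assay system: Wild-type mouse ABHD4 protein | Medium: HEPES pH 7.0 buffer, 150 mM NaCl, 0.01% Pluronic F-127 | Incubation: Enzyme–compound pre-incubation 45 min, then probe 60 min, both 25 °C | Technique: Fluorescence polarization with parallel and perpendicular emission, 525/598 nm | Evaluation: % inhibition of FP-Rh probe binding versus controls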
SIAE inh – blocks human sialic acid acetylesterase; Q9HAT2; SIAE FP-Rh probe binding, fluorescence polarization; inhibition, % at 9.66 µM; actives 0.69% (n = 370,000); AID 1053197;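 active means inhibition above a cutoff: mean of compounds within the control limits plus 3 SD of those, cut at about 17% in these data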;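 further: 0% = plate median of compound wells and 100% = probe without SIAE protein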
HTRA1 inhibitor – blocks human HTRA1 serine peptidase. inhibition, % at 5.96 µM. recombinant HTRA1, FP-rhodamine activity-based probe, fluorescence polarization. actives 0.5% (n = 340,000); in the data active means inhibition above about 36%;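 further: 0% = enzyme with DMSO and 100% = wells lacking enzyme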
SIAE inh conf – confirmation of human SIAE inhibitors. shares compounds with SIAE inh. SIAE FP-Rh activity-based probe, fluorescence polarization. inhibition, % at 9.66 µM. actives 13% (n = 2,300). AID 1117263;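 active means mean inhibition of the replicates above the hit cutoff set in the primary screen, cut at about 17% in these data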;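 further: 0% = SIAE with DMSO and probe and 100% = probe without SIAE; inhibitors lower polarization as more probe stays unbound to SIAE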
The depositor's hits bear a star; . = not tested or not shown. Compounds with a hit are over-represented: about 2.5% of the library has one in this group of screens.

SMILES | TCR CD3 inh | rCAG binder | mABHD4 FP | SIAE inh | HTRA1 inhibitor | SIAE inh conf
CC(C)C[C@H]1CN([C@@H](Cc2ccccc2)CN2CCC[C@H]2CN2C(=O)C(=O)NC[C@@H]2Cc2ccc(O)cc2)C(=O)C(=O)N1CCc1ccccc1 | -3.9 | 3.4 | 1.1 | 0.9 | . | .
CC(=O)c1ccc2c(c1)C1C=CCC1C(c1ccc(S(=O)(=O)N3CCOCC3)cc1)N2 (centres undefined) | -1.4 | 31.0 | 13.2 | 17.8* | 4.7 | 2.3
CCn1cnc2cc(NCc3cccs3)ccc21 | 2.6 | -2.3 | 3.4 | 20.9* | 3.5 | 1.6
COC(=O)C1=C(C(C)=O)C(c2ccc(C(=O)OC)cc2)n2nnnc2N1 (centres undefined) | -3.2 | 0.0 | 13.5 | 23.1* | -5.2 | -2.8
COc1cc(Cl)c(C)cc1NC(=O)CSCC#N | -0.3 | 2.3 | 1.4 | -0.1 | 6.4 | .
Cc1ccc(NC(=S)NNC(=S)Nc2ccc(C)cc2C)cc1 | -2.5 | 1.5 | 10.7 | 18.3* | -6.6 | 5.2
CCOC(=O)c1sc(=S)[nH]c1C | -4.5 | 0.0 | 1.7 | 18.2* | 2.1 | 7.0
O=C(Nc1ccc2c(c1)OCO2)c1ccc(N2CCCC2)c([N+](=O)[O-])c1 | 2.3 | 9.1 | 6.7 | 22.2* | 4.8 | 3.4
CCN(C(=O)COC(=O)c1cccnc1)c1cccc2ccccc12 | 2.1 | -0.4 | 1.4 | -1.8 | -12.7 | .
Cc1nc(N2CCN(c3ccccn3)CC2)c2c(C)c(C(=O)Nc3c(C)cc(Br)cc3C)sc2n1 | 6.4 | 1.3 | -9.8 | 17.3* | -7.9 | -19.4
Cc1c(Cl)cnc(NC(=O)COC(=O)c2cccc(S(=O)(=O)N3CCOCC3)c2)c1Cl | 0.0 | 4.6 | 6.6 | 6.0 | 0.1 | .
CCOC(=O)C1(C)C=C(Nc2ccc(OC)cc2)C(=O)N1c1ccc(OC)cc1 (centres undefined) | 1.6 | 0.4 | 3.9 | 11.2 | 2.2 | .
O=C(O)Cn1c2ccccc2c2ccccc21 | 1.3 | -2.2 | 1.9 | 10.1 | 1.7 | .
CC(CC(=O)Nc1cc(S(=O)(=O)N2CCOCC2)ccc1OCC(F)(F)F)c1ccccc1 (centres undefined) | -6.3 | -5.2 | -0.1 | 1.6 | -3.9 | .
O=[N+]([O-])c1ccccc1C=NNC(=S)NN=Cc1ccccc1[N+](=O)[O-] | -6.2 | 14.0 | 8.7 | 4.1 | 10.4 | .
CSCC[C@H](NC(=O)Nc1ccc(C)cc1)C(=O)O | -0.2 | -1.3 | -3.5 | 5.4 | 5.0 | .
COc1ccccc1CNc1nc(NC(C)C)nc2cc(-c3ccccc3)sc12 | 1.8 | 1.5 | 22.4 | 22.2* | . | 27.9*
Cc1ccc(Nc2nc(/N=C/NO)n[nH]2)cc1C | 5.9 | 0.2 | 3.4 | 26.0* | 2.7 | 1.8
COc1ccc(-c2c(Cc3ccccc3)nc(NC(=O)c3ccccc3F)n2C)cc1 | . | 6.3 | -12.8 | 40.9* | . | 3.2
CCOC(=O)C1C(=O)CC(C)(O)C(C(=O)OCC)C1c1ccc(Br)cc1 (centres undefined) | -1.1 | 0.4 | 1.2 | 3.3 | 2.9 | .
CC(=O)c1ccc(NC(=S)Nc2cccc3ccccc23)cc1 | -6.3 | 13.6 | 14.4 | 31.7* | 7.8 | 1.0
O=C(O)/C=C/c1ccc(S(=O)(=O)Nc2ccccc2C(=O)Nc2ccc(F)cc2)cc1 | -5.3 | 19.5 | -7.7 | -6.5 | 1.9 | .
CCOc1ccc(Cl)cc1/C=C1/C(=O)ON=C1C | 0.1 | 3.3 | 5.4 | 17.9* | 1.4 | 0.9
CSc1nnc([C@@H](NC(=O)OC(C)(C)C)C(C)C)o1 | 7.3 | -1.9 | -4.5 | 18.4* | 6.1 | 9.0
COc1cc(/C=N/NC(=O)c2cc(-c3ccccc3)sc2N)cc(OC)c1OC | 4.0 | 21.5 | 5.2 | 30.6* | . | -45.1
SMILES | TCR CD3 inh | rCAG binder | mABHD4 FP | SIAE inh | HTRA1 inhibitor | SIAE inh conf
COc1ccc(OCCC(=O)NCC23CC4CC(CC(C4)C2)C3)cc1 | -3.9 | -8.8 | -2.9 | -3.6 | -8.7 | .
CCCS(=O)(=O)NC(=O)C1(C)CCN(C(=O)CSc2ccccc2)C1 (centres undefined) | -5.0 | 1.2 | 5.1 | 19.9* | . | -0.4
Cc1cccc(OCC(=O)Nc2nnc(-c3ccco3)s2)c1 | 7.6 | 9.0 | -2.8 | -1.5 | -6.8 | .
CC(C)C(=O)Nc1ccc(N2CCCC2)cc1 | -9.6 | 7.5 | 11.0 | 5.5 | 29.0 | .
COc1ccccc1NC(=S)NCc1ccc(Cl)cc1 | 2.9 | -1.5 | 6.8 | 17.7* | -2.0 | -1.3
Cc1ccc(/C=N/n2c(COc3ccccc3)n[nH]c2=S)cc1 | -5.0 | 28.9 | -3.2 | 13.9 | -6.7 | .
Oc1ccc(O)c(Cc2nc3ccccc3[nH]2)c1 | -0.2 | 9.1 | 11.4 | 18.6* | 6.8 | 2.9

Source: PubChem BioAssay (The Scripps Research Institute Molecular Screening Center)
